# Sampled rows, rich in hits. Any-hit rate of the full collection: about 1.4%.
# TbMetRS inhib = T. brucei MetRS inhibitors, primary screen, biochemical, luminescence; methionyl-tRNA synthetase (Trypanosoma brucei brucei); purified T. brucei MetRS, ATP depletion, Kinase-Glo luminescence; inhibition, % at 11.9 µM; hit rate 0.4% among 360,000; AID 624268, 2012;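 active = inhibition above a per-plate cutoff of the control wells' mean inhibition plus 3 SD, cut at about 5.5% in these data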;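 note: 0% = DMSO wells median and 100% = median of wells with control inhibitor compound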
#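 Material: parasite MetRS enzyme / Replication: singlicate, one well per compound / Signal: luminescence of leftover ATP / Schedule: 2 h aminoacylation at 25 °C after 15 min preincubation / Medium: HEPES-MgCl2-KCl buffer plus DTT, spermine, BSA, pyrophosphatase / Doses: 11.9 µM single point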
# Rin1-Abl PPI inh = inhibitors of Rin1-Abl protein binding, primary screen, biochemical, TR-FRET. Tyrosine-protein kinase ABL1 (Homo sapiens) + Ras and Rab interactor 1 (Homo sapiens), …. inhibition, % at 7.35 µM. hit rate 0.4% among 360,000. AID 588664, 2011; in the data active = inhibition above about 5%, passing the limit was not always enough
# ATG4B inh = ATG4B protease inhibitors, primary screen, biochemical, fluorescence, uHTS; Cysteine protease ATG4B (Homo sapiens), Q9Y4P1; ATG4B cleavage of LC3-PLA2, NBD-HPC fluorescence, 1 h; inhibition, % at 8.33 µM; hit rate 0.51% among 340,000; AID 504462, 2011; in the data active = inhibition above about 40%
# UCH37 DUB inh = inhibitors of human UCH37 deubiquitinase, primary screen, biochemical, Ub-AMC cleavage, fluorescence; purified proteasome/UCH37; inhibition, % (concentration not given with the values); hit rate 0.33% among 330,000;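 active = mean inhibition over replicate wells above about 20%, limit read from the data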;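 note: 0% = compound-free wells with enzyme and 100% = wells lacking proteasome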
#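 Material: Human UCH37 enzyme supplied as purified proteasome complex | Schedule: 30 min preincubation with enzyme, 25 min cleavage at room temperature | Detection: AMC fluorescence 355/460 nm | Measure: % inhibition of Ub-AMC cleavage fluorescence | Controls: Wells without proteasome as full block, compound-free enzyme plus substrate as uninhibited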
# ATG4B confirm = ATG4B protease inhibitors, retest, confirmation, biochemical, fluorescence, single concentration | AID 504757, 2011 | hit rate 92% among 320 | ATG4B protease fluorescent substrate cleavage assay | shares compounds with ATG4B inh | inhibition, % at 8.33 µM; in the data active = inhibition above about 39%
# PLA2 counter = PLA2 enzyme inhibition, counter-screen for ATG4B inhibitor project, biochemical, single concentration, uHTS hits. shares compounds with ATG4B inh. purified PLA2, NBD-C6-HPC fluorescence, 45 min. inhibition, % at 8.33 µM. hit rate 66% among 1,600; in the data active = inhibition above about 50%
# Numbers without * were called inactive; · = no result shown.
SMILES,TbMetRS inhib,Rin1-Abl PPI inh,ATG4B inh,UCH37 DUB inh,PLA2 counter,others
O/N=C/c1ccc2ccccc2n1,3,3,-1,·,·,
CC(=O)NC(=S)Nc1ccc([N+](=O)[O-])cc1C,0,-2,2,5,·,
O=C(c1ccccc1)c1cnc(Nc2ccccc2Cl)s1,0,-8,44*,-25,46,ATG4B confirm=65*
Cc1ccc(C)c(Cn2nnc(C(=O)Nc3ccc4c(c3)OCCO4)c2N)c1,0,6,55*,-1,65*,
O=C(COc1ccccc1/C=C1\SC(=O)NC1=O)Nc1ccccc1,0,2,10,0,·,
COc1ccc(S(=O)(=O)N2CCC(C(=O)N3CCOCC3)CC2)cc1Cl,-1,-4,6,0,·,
O=C(O)/C=C/C(=O)Nc1ccc(C2(c3ccc(NC(=O)/C=C/C(=O)O)cc3)c3ccccc3-c3ccccc32)cc1,0,-2,55*,0,65*,
O=C(O)c1cc(NN=C2c3ccccc3-c3ccccc32)ccc1Cl,0,-1,45*,·,39,ATG4B confirm=62*
Cc1ccc(C(=O)c2cnc3ccccc3c2-c2ccccc2)cc1,-1,1,69*,3,82*,
N#C/C(=C\c1ccc(OCC(N)=O)cc1)c1ccccc1,1,-3,45*,2,53*,
COc1ccc(OC)c(-n2c(=O)c3ccccc3c3ccccc3c2=O)c1,0,1,-11,4,·,
COC1=C(Br)C(=O)c2ncccc2C1=O,1,0,69*,·,-13,ATG4B confirm=32
Cc1nc(S/C(=C\c2ccc(OCc3ccccc3Cl)cc2)C(=O)O)n[nH]1,0,0,94*,1,83*,
CC1(Cc2ccc(C(F)(F)F)o2)C(=O)Nc2ccc(-c3cccc(C(F)(F)F)c3)cc21 (stereo not given),1,-1,·,·,·,
Cc1ccc2nc(SCC(=O)N(C)C3CCS(=O)(=O)C3)[nH]c2c1 (stereo not given),0,3,0,4,·,
Cc1ccccc1-c1nnc(SCc2ccccc2F)o1,0,-3,54*,2,64*,
NS(=O)(=O)c1cccc(NC(=O)COc2ncnc3c2cnn3-c2ccccc2)c1,0,-3,-7,1,·,
COc1ccc(C(C)=O)cc1COc1ccccc1[N+](=O)[O-],-1,2,-4,1,·,
CCOC(=O)c1ccc(/C=C2/C=C(c3ccccc3)N(c3ccc(Cl)c(C(=O)O)c3)C2=O)cc1,0,3,56*,-2,41,ATG4B confirm=77*
O=C1NC(=Nc2ccccc2)S/C1=C\c1cccn1-c1ccccc1,0,-5,68*,1,59*,
COCC(=O)N(C)CC1CCCN(CCc2ccccc2OC)C1 (stereo not given),-1,1,6,2,·,
CN(C(=O)COC(=O)c1cccc(S(=O)(=O)N2CCCCC2)c1)C1CCS(=O)(=O)C1 (stereo not given),-1,6,-9,0,·,
Cc1cc2cc(C)c(NCCNC(=O)c3cccc(F)c3)nc2cc1C,-1,-1,-13,-21,·,
CC(=O)Nc1ccc(S(=O)(=O)NC2(C(F)(F)F)NC(=O)N(CC(C)C)C2=O)cc1 (stereo not given),-1,4,-4,4,·,
O=C(Nc1nc(-c2ccco2)c(-c2ccco2)s1)c1c(F)cccc1Cl,0,5,64*,-3,79*,
O=C(NCCCn1ccnc1)c1cc(C(=O)C2CC2)c[nH]1,0,2,-4,5,·,
Cc1nc(NS(=O)(=O)c2ccc(Br)cc2)c2c3c(sc2n1)CCC3,0,1,68*,4,72*,
COc1cc(C)ccc1S(=O)(=O)NC1CC(C)(C)NC(C)(C)C1,0,-1,-3,·,·,
N#Cc1ccccc1NC(=O)c1ccc2c(Cl)c3c(nc2c1)CCCC3,-1,3,48*,-1,49,
Cc1ccc(-c2ccc(/C=C3\C(=O)ON=C3c3ccccc3)o2)c([N+](=O)[O-])c1,-1,-2,63*,18,23,
